In publication PMC7238799 (Pulmonary Circulation, 2020):

Tests used:
[1] = cited from earlier work
healthy subjects = experiment: Multiple ascending dose; type: in vivo, human; conditions: all dose levels, n = 20
Outline: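 Subjects on test compound or placebo were domiciled up to 31 days (QD Cohorts 1–2) or 34 days (BID Cohort 3), with a 48-h drug-free follow-up. Monitoring at multiple time points covered adverse events, vital signs, 12-lead ECG with intensive ECG monitoring in all cohorts, and safety labs (serum chemistry, hematology, urinalysis). Data were summarized descriptively by treatment group.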

## O=C(O)COC[C@H]1CC[C@H](COC(=O)N(c2ccccc2)c2ccc(Cl)cc2)CC1 [ralinepag]
[1]; animals
  Enterohepatic recirculation: observed
[1]; mouse, rat, dog, and monkey
  Oral bioavailability: moderate to high
Healthy subjects; Cohort 3, BID
  Abdominal distention, subjects (%): 0
  Abdominal pain, subjects (%): 4 (20%)
  Acne, subjects (%): 2 (10%)
  Application site dermatitis, subjects (%): 0
  Arthralgia, subjects (%): 9 (45%)
  Asthenia, subjects (%): 0
  Back pain, subjects (%): 2 (10%)
  Chapped lips, subjects (%): 2 (10%)
  Chest pain, subjects (%): 1 (5%)
  Chromaturia, subjects (%): 2 (10%)
  Constipation, subjects (%): 1 (5%)
  Decreased appetite, subjects (%): 1 (5.0%)
  Dermatitis contact, subjects (%): 2 (10%)
  Diarrhea, subjects (%): 7 (35%)
  Dizziness, subjects (%): 9 (45%)
  Dry mouth, subjects (%): 2 (10%)
  Eructation, subjects (%): 0
  Fatigue, subjects (%): 3 (15%)
  Feeling hot, subjects (%): 2 (10%)
  Flatulence, subjects (%): 0
  Flushing, subjects (%): 3 (15%)
  Headache, subjects (%): 17 (85%)
  Hordeolum, subjects (%): 0
  Muscle tightness, subjects (%): 2 (10%)
  Muscular weakness, subjects (%): 2 (10%)
  Myalgia, subjects (%): 9 (45%)
  Nausea, subjects (%): 9 (45%)
  Non-cardiac chest pain, subjects (%): 0
  Number of AEs reported: 196
  Ocular hyperemia, subjects (%): 3 (15%)
  Oropharyngeal pain, subjects (%): 1 (5%)
  Pain in extremity, subjects (%): 0
  Pain in jaw, subjects (%): 13 (65%)
  Palpitations, subjects (%): 5 (25%)
  Paraesthesia, subjects (%): 4 (20%)
  Pruritus, subjects (%): 2 (10%)
  Restless leg syndrome, subjects (%): 2 (10%)
  Somnolence, subjects (%): 2 (10%)
  Total (%) subjects with at least one AE: 19 (95.0%)
  Total (%) subjects with at least one SAE: 0 (0%)
  Tremor, subjects (%): 1 (5.0%)
  Vomiting, subjects (%): 3 (15%)
Healthy subjects; Cohorts 1 and 2, QD
  Abdominal distention, subjects (%): 2 (10%)
  Abdominal pain, subjects (%): 6 (30%)
  Acne, subjects (%): 0
  Application site dermatitis, subjects (%): 6 (30%)
  Arthralgia, subjects (%): 0
  Asthenia, subjects (%): 2 (10%)
  Back pain, subjects (%): 1 (5%)
  Chapped lips, subjects (%): 0
  Chest pain, subjects (%): 1 (5%)
  Chromaturia, subjects (%): 0
  Constipation, subjects (%): 6 (30%)
  Decreased appetite, subjects (%): 4 (20%)
  Dermatitis contact, subjects (%): 0
  Diarrhea, subjects (%): 5 (25%)
  Dizziness, subjects (%): 5 (25%)
  Dry mouth, subjects (%): 0
  Eructation, subjects (%): 3 (15%)
  Fatigue, subjects (%): 2 (10%)
  Feeling hot, subjects (%): 2 (10%)
  Flatulence, subjects (%): 2 (10%)
  Flushing, subjects (%): 7(35%)
  Headache, subjects (%): 19 (95%)
  Hordeolum, subjects (%): 3 (15%)
  Muscle tightness, subjects (%): 0
  Muscular weakness, subjects (%): 1 (5%)
  Myalgia, subjects (%): 6 (30%)
  Nausea, subjects (%): 17 (85%)
  Non-cardiac chest pain, subjects (%): 2 (10%)
  Number of AEs reported: 230
  Ocular hyperemia, subjects (%): 0
  Oropharyngeal pain, subjects (%): 2(10%)
  Pain in extremity, subjects (%): 3 (15%)
